The values that follow come from article PMC6001664 (Chemmedchem, 2018).

Values after ≈ are worked out from the molar mass of the structure shown. Read-outs that look alike come from different tables or passages of the source. Bounds are passed on as bounds.

The test system of data set [1] is endogenous HIF in recombinant A549 lung carcinoma cell. Kind of data set: HIF-reporter cell assay. Format: cell-based.
Data set [2] addresses T1, PHD1 (Homo sapiens, UniProt Q96KS0). Briefly: Biochemical HIF-PH enzyme assay. To be noted: for LipE (lipophilic binding efficiency): LipE=pIC50−logD 7.5; for BEI (binding efficiency index): from pIC50 and molecular weight; for dependence of potency (IC50) on Fe^2+ concentration: Fe^2+ varied in reaction buffer (3 μM and 30 μM, Figure 3). A digest of the protocol: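 Human HIF-PH hydroxylates Pro564 of a HIF peptide (aa 556–574). The hydroxylated peptide binds europium-labelled recombinant VBC complex, and inhibition is read as lower fluorescence. Iron dependence was tested at 3 and 30 μM Fe²⁺. LipE = pIC50 − logD7.5; BEI derived from pIC50 and corrected molecular weight.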

Data set [3] deals with plasma EPO. Briefly: EPO mRNA / plasma EPO in mice. Type of data set: in vivo. To be noted: for plasma EPO concentration: 4 h after p.o. dosing of 100 mg kg^−1, baseline ≈120 pg mL^−1.
Data set [4] deals with plasma EPO. Kind of data set: Plasma EPO in rats after oral dosing. Format: in vivo. Conditions: 4 h (Figure 7), BAY-908 50 mg kg^−1.
Data set [5] is described as follows: logD 7.5 by HPLC retention time correlation. Type of data set: physicochemical. Conditions: pH 7.5. A digest of the protocol: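 logD at pH 7.5 was estimated by correlating HPLC retention times with those of reference compounds of known logD7.5.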
The nature of a further data set: Aqueous solubility. Type of data set: physicochemical. Conditions: water.
In another data set the test system is major CYP isoforms. Briefly: CYP profile. Format: in vitro ADME.
Data set [6] in a line: Pharmacokinetic studies in rats. Conditions: rat; for clearance: blood, iv, 2 mg/kg; for bioavailability as Tylose suspension / Relative bioavailability (Tylose suspension): p.o.; for bioavailability as Tylose suspension: 0.5 % Tylose in water; for Relative bioavailability (Tylose suspension): 0.5 % Tylose in water vs solution. Format: in vivo.
For data set [7] the following is noted: sodium salt; cited from earlier work.
For data set [8] the following is noted: cited from earlier work.
A short description of data set [9]: pKa determination by spectrophotometry. Type of data set: physicochemical. Conditions: aqueous solution.
Data set [10] relates to broad range of targets including 2‐OG‐dependent dioxygenases, metalloenzymes, nuclear hormone receptors and cell surface receptors. Kind of data set: Lead profiling selectivity panel.
Data set [11] addresses T1, PHD1. Conditions: cited from earlier work.
Another data set concerns PHD3. Conditions: salt-free compound; cited from earlier work.
The next data set deals with HIF‐1α in HeLa cells. Kind of data set: Induction of HIF-1α in HeLa cell cultures. Conditions: human HeLa cell cultures. Format: cell-based.
The next data set has as its system EPO in HuH cells. Kind of data set: EPO induction in hepatoma HuH cells. Type of data set: cell-based, human.
The test system of data set [12] is hematocrit and reticulocytes. Briefly: Hematocrit and reticulocytes in mice. Format: in vivo.
Data set [13] is described as follows: Elimination of iron via urine in rats. Format: in vivo. Conditions: oral administration.
The conditions of data set [14]: metabolite of molidustat; cited from earlier work.
Where [15] appears, read: Homo sapiens, A549, read-out: EC50 HIF-reporter cell assay.

T1 sequence (Q96KS0 whole entry, the tested form may be a part): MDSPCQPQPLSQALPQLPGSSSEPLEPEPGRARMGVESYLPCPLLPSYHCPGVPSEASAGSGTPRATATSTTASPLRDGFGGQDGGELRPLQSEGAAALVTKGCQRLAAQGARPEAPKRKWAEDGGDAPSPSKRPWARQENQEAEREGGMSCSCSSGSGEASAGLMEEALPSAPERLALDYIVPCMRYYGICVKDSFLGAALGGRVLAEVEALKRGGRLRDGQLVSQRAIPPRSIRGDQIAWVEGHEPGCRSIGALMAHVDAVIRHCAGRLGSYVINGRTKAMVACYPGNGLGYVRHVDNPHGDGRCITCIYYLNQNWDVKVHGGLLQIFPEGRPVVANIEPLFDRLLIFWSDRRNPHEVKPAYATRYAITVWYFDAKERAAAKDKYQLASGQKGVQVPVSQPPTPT

One may read the EC50 as the midpoint of the concentration-response curve. Regarding `[Cl][Co][Cl]` [cobalt chloride, reference compound], the concentration giving a half-maximal response (EC50) in data set [1] (read-out: EC50 HIF-reporter cell assay, A549 HIFRE2 luciferase reporter) was around 50000 nM.

The IC50 is the concentration that gives 50% inhibition. `Cc1cncc(-c2cnn(-c3ccccn3)c2O)c1` [Compound 30] came in with an IC50 against PHD1 [2] of 1700 nM.

On PHD1 [2], `O=c1c(-c2cccnc2)c[nH]n1-c1cc(CO)ccn1` [Compound 17] showed an IC50 of 1500 nM.

On PHD1 [2], `O=c1c(-n2ccnn2)c[nH]n1-c1ccccn1` [Compound 41] had a concentration for half-maximal inhibition (IC50) of 790 nM. In addition, the concentration for a half-maximal effect (EC50) in data set [1] (setting [15]) was above 20000 nM.

Consider `O=c1c(-c2cccnc2)c[nH]n1-c1cc(COCc2ccccc2)ccn1` [Compound 18], for which, at PHD1 [2], the IC50 turned out to be 2900 nM.

Take `N#Cc1cncc(-c2cnn(-c3ccccn3)c2O)c1` [Compound 35]: the IC50 at PHD1 [2] was 1000 nM.

Consider `Cc1ccc(-c2c[nH]n(-c3ccccn3)c2=O)cn1` [Compound 31], for which the IC50 against PHD1 [2] was 3200 nM.

Regarding `Cc1cccc(-n2[nH]cc(-c3cccnc3)c2=O)n1` [Compound 13], it took 8900 nM to reach half-maximal inhibition against PHD1 [2] (IC50).

On PHD1 [2], `Cc1nn(-c2ccccn2)c(O)c1-c1cccnc1` [Compound 3] registered an IC50 of 3500 nM.

Consider `O=c1c(-c2cccnc2)c[nH]n1-c1cc(N2CCCCC2)ncn1` [Compound 22], for which, at PHD1 [2], the IC50 was found to be 1500 nM.

`Oc1c(-c2cccnc2)ncnc1-c1ccccn1` [Compound 10] yielded an IC50 against PHD1 [2] above 50000 nM.

As for `COc1ccc(-c2c[nH]n(-c3ccccn3)c2=O)cn1` [Compound 33], it took 190 nM to reach half-maximal inhibition against PHD1 [2] (IC50).

Compound `O=c1c(-n2cnc(C(F)(F)F)c2)c[nH]n1-c1ccccn1` [Compound 38] showed an IC50 against PHD1 [2] of 150 nM.

In general, chromatographic logD refers to a lipophilicity value derived from retention on a column. A higher chromatographic logD goes with higher lipophilicity. One may read the solubility as the concentration that dissolves in the medium under given conditions. Low readings indicate a poorly soluble substance, high ones a readily soluble substance. The clearance is the rate of elimination divided by the concentration. A lower clearance goes with inefficient removal. In the case of `Oc1c(-n2ccnc2)cnn1-c1cc(N2CCCCC2)ncn1` [Compound 44, 4‐(1H‐Imidazol‐1‐yl)‐1‐[6‐(piperidin‐1‐yl)pyrimidin‐4‐yl]‐1H‐pyrazol‐5‐ol], on PHD1 [2], half-maximal inhibition (IC50) required 500 nM, the “LipE (lipophilic binding efficiency)” value is listed as 5.3 and the “BEI (binding efficiency index)” value is 20.2. The EC50 in [1] (setting [15]) is 4900 nM. Moreover, the “plasma EPO concentration” value in the data set with plasma EPO [3] is “≈ 3000 pg mL^−1”. Also, in the data set on plasma EPO [4], the “plasma EPO concentration in rats” value is listed as “improved”. Further, the chromatographic logD in [5] came out at 1. In “Aqueous solubility”, this compound had a solubility of 520 µg/mL (≈ 1670 µM). In addition, the “CYP profile / CYP inhibition” value with major CYP isoforms is on record as “not optimal”. Also, in data set [6], the clearance was 21.7 mL/min/kg, the “bioavailability as Tylose suspension” value is reported as “remained unchanged” and the “Relative bioavailability (Tylose suspension)” value (shortened to “Relative bioavailability”) stood at 97%. Also, the early safety profile result in the data set “Early safety profile” is listed as “not optimal”.

On to `Cn1cc(-c2cccnc2)c(=O)n1-c1ccccn1` [Compound 9], for which the IC50 against PHD1 [2] is above 50000 nM.

At PHD1 [2], `Nc1c(-c2cccnc2)cnn1-c1ccccn1` [Compound 6] came in with a half-maximal inhibitory concentration (IC50) above 50000 nM.

Compound `O=c1c(-c2cccnc2)c[nH]n1-c1ccc(COCc2ccccc2)cn1` [Compound 27] displayed an IC50 on PHD1 [2] of 1100 nM.

In the case of `[Na+].[O-]c1c(-n2ccnn2)cnn1-c1cc(N2CCOCC2)ncn1` [Compound 84, Sodium 1‐[6‐(morpholin‐4‐yl)pyrimidin‐4‐yl]‐4‐(1 H ‐1,2,3‐triazol‐1‐yl)‐1H‐pyrazol‐5‐olate], the solubility in water in data set [7] is 28000 µg/mL. Further, the water content in data set [8] (20–35 °C, normal pressure) is below 0.5 % w/w. Besides, in [8] (relative humidity of up to 90 %), the “change of water content” value was below 0.5 % w/w.

On to `COc1cc(-n2[nH]cc(-c3cccnc3)c2=O)ncn1` [Compound 20], for which the IC50 on PHD1 [2] is 880 nM.

`O=c1c(-c2cccnc2)n[nH]n1-c1ccccn1` [Compound 4]: the IC50 against PHD1 [2] was found to be 24000 nM.

For `Oc1c(-n2ccnn2)cnn1-c1cc(N2CCOCC2)ncn1` [Compound 45, 1‐[6‐(Morpholin‐4‐yl)pyrimidin‐4‐yl]‐4‐(1H‐1,2,3‐triazol‐1‐yl)‐1H‐pyrazol‐5‐ol], at PHD1 [2], the “dependence of potency (IC50) on Fe^2+ concentration” value is recorded as “independent”, the “LipE (lipophilic binding efficiency)” value is given as 6.1 and the “BEI (binding efficiency index)” value came to 20.1. For the same compound, the EC50 in data set [1] (setting [15]) was 8400 nM. Also, in the data set on plasma EPO [3], the “plasma EPO concentration” value is listed as “≈ 4000 pg mL^−1”. The “plasma EPO concentration in rats” value with plasma EPO [4] is “Very high EPO induction”. Also, the pK a in [9] is given as 4.4. The compound also displayed a chromatographic logD in data set [5] of 0.27. The solubility in the data set “Aqueous solubility” was determined as 140 µg/mL (≈ 445 µM). For the same compound, the “CYP profile / CYP inhibition” value in the data set on major CYP isoforms was “favorable”. Moreover, the “selectivity profile in lead profiling panel” value in [10] is listed as “favorable”. In data set [6], the clearance is 18.3 mL/min/kg, the “bioavailability as Tylose suspension” value is “remained unchanged” and the “Relative bioavailability” value worked out at 102%. Besides, the “change in potency on variation of Fe^2+ concentration” value at PHD1 [11] (Fe^2+ in the reaction buffer varied by a factor of 30) is listed as at most 2 fold. Besides, the IC50 on PHD1 [11] (biochemical assay, PHD1, HCl salt, ref 30 (WO2008067871 A1, example 72)) is 490 nM. For the same compound, the IC50 in the data set on PHD3 is 450 nM. In addition, the water uptake entry in [8] (20–35 °C, normal pressure, >20 % relative humidity) is “up to 6 % w/w”.

At PHD1 [2], `O=c1c(-c2cnccn2)c[nH]n1-c1ccccn1` [Compound 36] yielded an IC50 of 28000 nM.

Take `Cc1ccc(-n2[nH]cc(-c3cccnc3)c2=O)nc1` [Compound 12]: the half-maximal inhibitory concentration (IC50) against PHD1 [2] is 1700 nM.

The compound `S=c1c(-c2cccnc2)c[nH]n1-c1ccccn1` [Compound 5] gave an IC50 on PHD1 [2] of 7500 nM.

As to `O=c1c(-c2cccnc2)c[nH]n1-c1cc(N2CCOCC2)ncn1` [Compound 23], the half-maximal inhibitory concentration (IC50) on PHD1 [2] came to 180 nM.

With `Oc1c(-c2cccnc2)cnn1-c1ccccn1` [Compound 1, 1‐(Pyridin‐2‐yl)‐4‐(pyridin‐3‐yl)‐1H‐pyrazol‐5‐ol], at PHD1 [2], half-maximal inhibition (IC50) required 430 nM, the “dependence of potency (IC50) on Fe^2+ concentration” value is on record as “only minor changes”, the “LipE (lipophilic binding efficiency)” value is 5.8 and the “BEI (binding efficiency index)” value is listed as 26.7. Moreover, the EC50 in [1] (setting [15]) was 4900 nM. Also, in the data set on HIF‐1α in HeLa cells, the “concentration at which HIF‐1α was detected” value was above 0.25 µM. Besides, the EC50 in the data set on EPO in HuH cells (Homo sapiens, read-out: EC50 EPO mRNA induction) came out at 1900 nM. The “increase in EPO concentration in the supernatant compared with baseline” value in the data set on EPO in HuH cells (human hepatoma HuH cells) is “threefold”. In addition, the “plasma EPO concentration” value with plasma EPO [3] is on record as “≈ 900 pg mL^−1”. Besides, in the data set with plasma EPO [3] (after i.p. and p.o. administration), the “EPO mRNA and plasma EPO levels / EPO induction” value is “increased”. Also, the “plasma EPO concentration in rats” value in the data set on plasma EPO [4] is given as “increased”. Also, in data set [12], the hematocrit and reticulocytes entry is recorded as “increase”. In addition, the “elimination of iron via urine” value in data set [13] was “did not result in any increased elimination of iron via urine”. In addition, the chromatographic logD in data set [5] worked out at 0.6. The compound further showed a solubility in “Aqueous solubility” below 1 µg/mL. The “CYP profile / CYP inhibition” value with major CYP isoforms is recorded as “clean”. In addition, in [10], the “selectivity profile in lead profiling panel” value is reported as “favorable”. In data set [6], the clearance is 48.3 mL/min/kg and the “Relative bioavailability” value was 26%.

For `Cc1cn(-c2c[nH]n(-c3ccccn3)c2=O)nn1` [Compound 42], on PHD1 [2], the midpoint of inhibition, the IC50, lay at 330 nM.

As for `Cc1ccnc(-n2[nH]cc(-c3cccnc3)c2=O)c1` [Compound 11], inhibition against PHD1 [2] was half-maximal at 340 nM (IC50).

Turning to `O=C(O)[C@H]1O[C@@H](n2cc(-n3ccnn3)c(=O)n2-c2cc(N3CCOCC3)ncn2)[C@H](O)[C@@H](O)[C@@H]1O` [Compound 85, 1‐(Beta‐D‐glucopyranuronosyl)‐2‐[6‐(morpholin‐4‐yl)pyrimidin‐4‐yl]‐4‐(1H‐1,2,3‐triazol‐1‐yl)‐1,2‐dihydro‐3H‐pyrazol‐3‐one], the “CYP profile / CYP inhibition” value with major CYP isoforms was “no relevant CYP inhibition”. In addition, the excreted via urine in [14] is 85 % of dose.

`COc1c(-c2cccnc2)cnn1-c1ccccn1` [Compound 8] came in with an IC50 against PHD1 [2] above 50000 nM.

`N#Cc1ccc(-c2c[nH]n(-c3ccccn3)c2=O)cn1` [Compound 34] gave a concentration for half-maximal inhibition (IC50) at PHD1 [2] of 100 nM.

Consider `CCOC(=O)c1ccc(-n2[nH]cc(-c3cccnc3)c2=O)nc1` [Compound 25], for which the IC50 against PHD1 [2] was 650 nM. Moreover, the half-maximal effective concentration (EC50) in data set [1] (setting [15]) is 5300 nM.

For the compound `CC(=O)N(O)CCCCCNC(=O)CCC(=O)N(O)CCCCCNC(=O)CCC(=O)N(O)CCCCCN` [deferoxamine, reference compound], the half-maximal effective concentration (EC50) in [1] (setting [15]) was around 25000 nM.
